For 3 compounds, EC50, MCC and IC50 results are on record in ChEMBL document CHEMBL2021796, “Synthesis and biological evaluation of a series of thieno-expanded tricyclic purine 2'-deoxy nucleoside analogues” (Bioorg Med Chem, 2012).

In one data set the test system is Sindbis virus. The data set can be described thus: Antiviral activity against Sindbis virus infected in african green monkey Vero cells assessed as inhibition of virus-induced cytopathogenicity. The class given is functional, organism-based. In short, it runs like this:
(§1)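 Confluent HEL, Vero or HeLa monolayers were infected with 100 CCID50 of virus while exposed to fivefold serial dilutions of compound. Virus-induced cytopathicity was scored when it reached completion in untreated infected controls. The EC50 is the concentration that inhibits cytopathicity by 50%.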

Data set [1] relates to Mammalian orthoreovirus 1. The data set can be described thus: Antiviral activity against Reovirus-1 infected in african green monkey Vero cells assessed as inhibition of virus-induced cytopathogenicity. The data set is classed as functional, organism-based. The settings on record: Mammalian orthoreovirus 1, Vero. The essentials: as §1
In data set [2] the test system is Human immunodeficiency virus 1. Put plainly: Antiviral activity against Human immunodeficiency virus 1 3B infected in human CEM cells assessed as inhibition of virus-induced giant cell formation after 4 days by microscopic analysis. The settings on record: CCRF-CEM, 96 h. The class given is functional, organism-based. In short, it runs like this:
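CEM cells at about 3 × 10^5 cells/cm3 were infected with 100 CCID50/ml of virus and seeded into wells containing compound dilutions. After 4 days at 37 °C, giant cell formation was assessed under the microscope.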

Data set [3] relates to Influenza A virus. The data set can be described thus: Antiviral activity against influenza A virus H1N1 infected in MDCK cells assessed as inhibition of virus-induced cytopathogenicity. The class given is functional, organism-based. In short, it runs like this: (§2)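 Nearly confluent MDCK cultures were infected while exposed to fivefold serial dilutions of compound. Cytopathicity was scored when it reached completion in untreated infected controls. The EC50 is the concentration that inhibits virus-induced cytopathicity by 50%.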

The subject of data set [4] is Coxsackievirus B4. The data set can be described thus: Antiviral activity against Coxsackie virus B4 infected in african green monkey Vero cells assessed as inhibition of virus-induced cytopathogenicity. The data set is classed as functional, organism-based. The note with it: Enterovirus B. In short, it runs like this:
as §1

The nature of data set [5]: Cytotoxicity against human HeLa cells assessed as morphological changes by microscopic analysis. The data set is classed as cell-based. The essentials: (§3)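 Confluent HEL, Vero or HeLa cultures, or near-confluent MDCK cultures, exposed to fivefold compound dilutions in parallel with the antiviral cytopathicity tests. MCC is the lowest concentration causing microscopically visible alteration of cell morphology.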

The test system of data set [6] is Vesicular stomatitis virus. Put plainly: Antiviral activity against Vesicular stomatitis virus infected in HeLa cells. The class given is functional, organism-based. The essentials: as §1
The nature of data set [7]: Cytotoxicity against HEL cells assessed as morphological changes by microscopic analysis. The settings on record: human. The data set is classed as cell-based. The essentials: as §3
The next data set has as its system Influenza B virus. Put plainly: Antiviral activity against influenza B virus infected in MDCK cells assessed as inhibition of virus-induced cytopathogenicity. The class given is functional, organism-based. In short, it runs like this: as §2
Data set [8] has as its system Influenza A virus. The data set can be described thus: Antiviral activity against Influenza A virus H3N2 infected in MDCK cells assessed as inhibition of virus-induced cytopathogenicity. The class given is functional, organism-based. The essentials: as §2
Data set [9] concerns Human alphaherpesvirus 1. The data set can be described thus: Antiviral activity against Herpes simplex virus 1 KOS infected in HEL cells assessed as inhibition of virus-induced cytopathogenicity. The settings on record: Human alphaherpesvirus 1, KOS. The data set is classed as functional, organism-based. The essentials:
as §1

In data set [10] the test system is Human immunodeficiency virus 2. Put plainly: Antiviral activity against Human immunodeficiency virus 2 ROD infected in human CEM cells assessed as inhibition of virus-induced giant cell formation after 4 days by microscopic analysis. The settings on record: Human immunodeficiency virus 2, ISOLATE ROD, CCRF-CEM, 96 h. The class given is functional, organism-based. The essentials: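 CEM cells (~3 × 10^5 cells/cm3) infected with 100 CCID50 of HIV-2(ROD) per ml and seeded into microtiter wells holding compound dilutions. Incubated 4 days at 37 °C. Giant cell formation examined microscopically.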

A further data set relates to Human respirovirus 3. Put plainly: Antiviral activity against Parainfluenza-3 virus infected in african green monkey Vero cells assessed as inhibition of virus-induced cytopathogenicity. The data set is classed as functional, organism-based. The settings on record: Human respirovirus 3, Vero. The essentials:
(§4)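 Confluent cell monolayers (Vero for parainfluenza-3, HEL for HSV-1 TK−) inoculated with 100 CCID50 of virus alongside fivefold compound dilutions. Cytopathicity recorded once complete in untreated infected controls. EC50 is the concentration inhibiting virus-induced cytopathicity by 50%.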

In the next data set the test system is Human alphaherpesvirus 2. Put plainly: Antiviral activity against Herpes simplex virus 2 G infected in HEL cells assessed as inhibition of virus-induced cytopathogenicity. The class given is functional, organism-based. The note with it: Human alphaherpesvirus 2, strain G. The essentials: as §1
Data set [11] is described as follows: Cytotoxicity against african green monkey Vero cells assessed as morphological changes by microscopic analysis. The data set is classed as cell-based. The note with it: chlorocebus sabaeus. In short, it runs like this: as §3
Data set [12] relates to Human alphaherpesvirus 3. Put plainly: Antiviral activity against Varicella zoster virus OKA infected in HEL cells assessed as reduction in viral plaque formation after 5 days relative to control. The class given is functional, cell-based. The note with it: Human alphaherpesvirus 3, strain Oka vaccine, 120 h. In short, it runs like this:
(§5)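 Confluent HEL cells were inoculated with 20 PFU VZV per well (Oka wild type or thymidine kinase-deficient 07-1). Residual virus was removed after 2 h and compound dilutions were added in duplicate. The EC50 is the concentration that reduces plaque formation by 50% after 5 days relative to untreated controls.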

Data set [13] relates to Coxsackievirus B4. Put plainly: Antiviral activity against Coxsackie virus B4 infected in HeLa cells. The class given is functional, organism-based. The note with it: Enterovirus B. In short, it runs like this:
(§6)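 Confluent HEL, Vero or HeLa monolayers were infected with 100 CCID50 of virus while exposed to fivefold serial dilutions of compound. Virus-induced cytopathicity was scored when it reached completion in untreated infected controls.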

Data set [14] concerns Human betaherpesvirus 5. The data set can be described thus: Antiviral activity against Human cytomegalovirus AD169 infected in HEL cells assessed as inhibition of virus-induced cytopathogenicity after 7 days by Giemsa staining-based microscopic analysis. The data set is classed as functional, organism-based. The settings on record: Human betaherpesvirus 5, AD169, HEL, 168 h. In short, it runs like this:
(§7)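 Confluent HEL fibroblasts infected with strains AD-169 and Davis at 100 PFU per well. After 2 h adsorption, residual virus removed and medium with test compound added, in duplicate. Incubated 7 days at 37 °C. Cytopathogenicity scored microscopically after ethanol fixation and Giemsa staining. EC50 read from graphic plots of % cytopathogenicity versus concentration.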

The test system of data set [15] is Human betaherpesvirus 5. Put plainly: Antiviral activity against Human cytomegalovirus Davis infected in HEL cells assessed as inhibition of virus-induced cytopathogenicity after 7 days by Giemsa staining-based microscopic analysis. The data set is classed as functional, organism-based. The settings on record: Human betaherpesvirus 5, Davis, 168 h. In short, it runs like this:
as §7

Data set [16] deals with Human alphaherpesvirus 1. Put plainly: Antiviral activity against thymidine kinase-deficient Herpes simplex virus 1 infected in HEL cells assessed as inhibition of virus-induced cytopathogenicity. The data set is classed as functional, organism-based. The note with it: Human alphaherpesvirus 1, HEL. In short, it runs like this: as §4
The next data set relates to L1210. The data set can be described thus: Cytostatic activity against mouse L1210 cells after 2 days by coulter counter analysis. The class given is functional, cell-based. The note with it: L1210, 48 h. In short, it runs like this: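 L1210 cells at 300,000–500,000 cells/mL were mixed 1:1 with compound dilutions and incubated for 2 days at 37 °C. Cells were counted with a Coulter counter. The IC50 is the concentration that inhibits proliferation by 50%.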

For data set [17], the system named is Vesicular stomatitis virus. Put plainly: Antiviral activity against Vesicular stomatitis virus infected in HEL cells assessed as inhibition of virus-induced cytopathogenicity. The data set is classed as functional, organism-based. In short, it runs like this:
as §6

The subject of data set [18] is Human alphaherpesvirus 3. The data set can be described thus: Antiviral activity against Varicella zoster virus 07/1 infected in HEL cells assessed as reduction in viral plaque formation after 5 days relative to control. The class given is functional, organism-based. The settings on record: Human alphaherpesvirus 3, 07/1, HEL, 120 h. In short, it runs like this: as §5

The nature of data set [19]: Cytotoxicity against MDCK cells assessed as morphological changes by microscopic analysis. The class given is cell-based, Canis lupus familiaris. The note with it: dog. In short, it runs like this: as §3
Data set [20] has as its system Respiratory syncytial virus. Put plainly: Antiviral activity against Respiratory syncytial virus infected in HeLa cells. The settings on record: human respiratory syncytial virus. The data set is classed as functional, organism-based. The essentials:
as §1

The test system of a further data set is Punta Toro virus. The data set can be described thus: Antiviral activity against Punta Toro virus infected in african green monkey Vero cells assessed as inhibition of virus-induced cytopathogenicity. The class given is functional, organism-based. The essentials: as §6

Take `NC(=O)c1ncn([C@@H]2O[C@H](CO)[C@@H](O)[C@H]2O)n1` [RIBAVIRIN]: the EC50 is over 250 µM in the data set on Sindbis virus; over 250 µM in [1]; over 50 µM in data set [2]; 2.3 µM with Influenza A virus [3]; over 250 µM in the data set with Coxsackievirus B4 [4]; 29 µM in [6]. For the same compound, the EC50 in the data set on Influenza B virus is 4.5 µM; in the data set with Influenza A virus [8], 5.1 µM; in the data set with Human alphaherpesvirus 1 [9], over 250 µM; in [10] it was over 50 µM; in the data set on Human respirovirus 3, 85 µM; in the data set with Human alphaherpesvirus 2, over 250 µM. Besides, the MCC in data set [5], in data set [7] and in data set [11] was over 250 µM in each case.

`Nc1ncnc2c1sc1ncn([C@H]3C[C@H](O)[C@@H](CO)O3)c12`: the EC50 was 8.9 µM in the data set with Human alphaherpesvirus 3 [12]; over 100 µM with Coxsackievirus B4 [13]; 100 µM in data set [1]; over 10 µM in data set [2]; over 4 µM in the data set on Human betaherpesvirus 5 [14]; over 4 µM with Influenza A virus [3]. For the same compound, the EC50 with Human betaherpesvirus 5 [15] is over 4 µM; with Human alphaherpesvirus 1 [16] it was over 20 µM; with Coxsackievirus B4 [4], over 100 µM; in data set [6] it was over 100 µM; in the data set with Influenza B virus, over 4 µM; in the data set with Influenza A virus [8], over 4 µM. Besides, the EC50 in the data set with Human alphaherpesvirus 1 [9] was over 20 µM; in data set [17], over 20 µM; in data set [10] it was over 10 µM; with Human alphaherpesvirus 3 [18], 8.9 µM; in the data set with Human respirovirus 3 it was over 100 µM; in the data set on Human alphaherpesvirus 2, over 20 µM. This compound yielded an EC50 in [20] of over 100 µM. In addition, the MCC in data set [5] is over 100 µM; in data set [7], at least 20 µM; in data set [19], 20 µM; in [11] it was over 100 µM. The compound also came in with an IC50 with L1210 of 53 µM.

Consider `Nc1nc2c(sc3ncn([C@H]4C[C@H](O)[C@@H](CO)O4)c32)c(=O)[nH]1`, for which the EC50 is 71.3 µM in the data set with Human alphaherpesvirus 3 [12]; over 100 µM in the data set with Coxsackievirus B4 [13]; over 100 µM in the data set on Sindbis virus; over 100 µM in [1]; at least 250 µM in data set [2]; over 100 µM in the data set with Human betaherpesvirus 5 [14]. Further, the EC50 in the data set on Influenza A virus [3] was over 0.16 µM; in the data set on Human betaherpesvirus 5 [15] it was over 100 µM; with Human alphaherpesvirus 1 [16], over 100 µM; in the data set with Coxsackievirus B4 [4], over 100 µM; in [6], 100 µM; with Influenza B virus, over 0.16 µM. Also, the EC50 is over 0.16 µM in the data set with Influenza A virus [8]; over 100 µM in the data set on Human alphaherpesvirus 1 [9]; over 100 µM with Punta Toro virus; over 100 µM in [17]; at least 250 µM in data set [10]; 71.3 µM in the data set on Human alphaherpesvirus 3 [18]. In addition, the EC50 (in the data set on Human respirovirus 3; in the data set on Human alphaherpesvirus 2; in data set [20]) was over 100 µM throughout. Also, the MCC is 100 µM in data set [5], over 100 µM in [7], 0.8 µM in [19] and 100 µM in data set [11]. The IC50 in the data set with L1210 turned out to be 144 µM.
